Measurements collected from several papers.
Compare with care: the assays were run in different laboratories.
MTOR: Serine/threonine-protein kinase mTOR (MTOR, Homo sapiens, UniProt P42345)
DRD2: D(2) dopamine receptor (DRD2, Homo sapiens, UniProt P14416)
EGFR: Epidermal growth factor receptor (EGFR, Homo sapiens, UniProt P00533)

Structure (SMILES)	target	test	conditions	quantity	value
C=C1C[C@H]2C[C@@H](c3ccc(Br)cc3)OCC[C@@H](O)CC(=O)O[C@@H]([C@@H](C)O)C[C@@H]3C/C(=C\C(=O)OC)[C@H](OC(=O)CCCCCCC)[C@@](O)(O3)C(C)(C)/C=C/[C@@H](C1)O2	Protein kinase C delta type (PRKCD, Homo sapiens, UniProt Q05655)	ligand displacement, radioligand		Ki	2.2 nM
O=c1c(O)c(-c2ccc(O)c(O)c2)oc2cc(O)ccc12	MTOR	cell-free assay, competition with immobilised ligand		Kd	11000 nM
CC[C@H](C)[C@H](NC(=O)[C@@H](N)CCCNC(=N)N)C(=O)N[C@H](C(=O)N1CCC[C@H]1C(=O)N[C@@H](C)C(N)=O)C(C)C	Sequestosome-1 (SQSTM1, Homo sapiens, UniProt Q13501)	binding, MST	pH 7	Kd	800 nM
CCCC[C@@H](NC(=O)[C@@H](N)Cc1c(C)cc(O)cc1C)C(=O)NCC(=O)N[C@@H](Cc1ccc(F)cc1)C(=O)N(C)CCC[C@@]1(c2ccc(F)cc2)OCc2cc(C#N)ccc21	DRD2	ligand displacement, radioligand		Ki	2700 nM
Cl.Cl.N.N.N.N.N.N.N.N.[N-3].[Ru+4].[Ru+4]	Calcium uniporter protein, mitochondrial (MCU, Homo sapiens, UniProt Q8NE86)	transporter uptake, inhibitor		IC50	8.6 nM
Nc1ncc(-c2nc(N3CCOCC3)nc(N3CCOCC3)n2)c(C(F)F)n1	MTOR	binding, competition with immobilised ligand		Kd	21.5 nM
COCCCN1CCN(c2ccccc2OC)CC1	DRD2	ligand displacement, radioligand		Ki	180 nM
Cc1cc(O)cc(C)c1C[C@H](N)C(=O)N[C@H](C)C(=O)NCC(=O)N[C@@H](Cc1ccc(Cl)cc1)C(=O)N(C)CCC[C@@]1(c2ccc(F)cc2)OCc2cc(C#N)ccc21	DRD2	ligand displacement, radioligand		Ki	2200 nM
CSCC[C@H](NC(=O)[C@H](CC(C)C)NC(=O)[C@H](Cc1cnc[nH]1)NC(=O)CNC(=O)[C@@H](NC(=O)[C@H](C)NC(=O)[C@H](Cc1c[nH]c2ccccc12)NC(=O)[C@H](CCC(N)=O)NC(=O)[C@H](CC(N)=O)NC(=O)CNC(=O)[C@H](CC(C)C)NC(=O)[C@H](CCCN=C(N)N)NC(=O)[C@H](CCC(N)=O)NC(=O)[C@@H]1CCC(=O)N1)C(C)C)C(N)=O	Bombesin receptor subtype-3 (Brs3, Rattus norvegicus, UniProt Q8K418)	calcium signal, agonist, fluorescence		EC50	> 10000 nM
OC(c1ccc(F)cc1)C(F)(F)CCN1CCC(O)(c2ccc(Cl)cc2)CC1 (racemic)	DRD2	cell-free assay, radioligand		Ki	1960 nM
CC(C)[C@@H]1NC(=O)[C@H](CCCNC(=N)N)NC(=O)[C@H](Cc2ccc(O)cc2)NC(=O)[C@H](C(C)C)NC(=O)[C@H](C(C)C)NC(=O)[C@H](CCCNC(=N)N)NC(=O)[C@H](CC(=O)O)NC(=O)[C@H](CC(=O)O)NC(=O)CCNC(=O)[C@H](Cc2ccc(O)cc2)NC(=O)[C@H](Cc2ccc(O)cc2)NC(=O)[C@H](Cc2ccccc2)NC(=O)[C@@H](Cc2ccc(O)cc2)NC(=O)CSC[C@@H](C(=O)NCC(N)=O)NC(=O)CCNC1=O	EGFR	binding, SPR		Kd	632 nM
CC/C=C\C/C=C\C/C=C\CCCCCCCC(=O)O	Liver carboxylesterase (Sus scrofa, UniProt Q29550)	enzyme activity, inhibitor, HPLC		Ki	620 nM
CC(C)[C@@H]1NC(=O)CCNC(=O)CCNC(=O)[C@H](Cc2ccc(O)cc2)NC(=O)[C@H](Cc2ccc(O)cc2)NC(=O)[C@H](Cc2ccccc2)NC(=O)[C@@H](Cc2ccc(O)cc2)NC(=O)CSC[C@@H](C(=O)NCC(N)=O)NC(=O)CCNC(=O)[C@H](CCCNC(=N)N)NC(=O)[C@H](CCCNC(=N)N)NC(=O)[C@H](Cc2ccc(O)cc2)NC(=O)[C@H](C(C)C)NC(=O)[C@H](C(C)C)NC(=O)[C@H](CC(N)=O)NC1=O	EGFR	binding, SPR		Kd	1690 nM
CC(C)C[C@H](NC(=O)[C@H](Cc1ccccc1)NC(=O)[C@H](Cc1ccc(O)cc1)NC(=O)CNC(=O)[C@H](CCCCN)NC(=O)[C@H](CO)NC(=O)[C@H](CCC(N)=O)NC(=O)CNC(=O)[C@@H](NC(=O)[C@H](CO)NC(=O)[C@@H]1CCCN1C(=O)[C@H](CO)NC(=O)[C@H](CCC(N)=O)NC(=O)[C@H](Cc1ccc(O)cc1)NC(=O)[C@H](CCC(=O)O)NC(=O)[C@H](C)NC(=O)[C@H](CCCCN)NC(=O)[C@@H](N)Cc1ccccc1)C(C)C)C(=O)N[C@@H](Cc1ccccc1)C(=O)N[C@@H](CCCNC(=N)N)C(=O)N1CCC[C@H]1C(=O)N[C@@H](CCCNC(=N)N)C(=O)N[C@@H](CC(N)=O)C(N)=O	Neuromedin-U receptor 2 (Mus musculus, UniProt Q8BZ39)	inositol phosphate, agonist		EC50	0.794 nM
